In ChEMBL document CHEMBL2057170, “Synthesis and binding properties of new selective ligands for the nucleobase opposite the AP site” (Bioorg Med Chem, 2012):
Values belong to the compound of their own block, whether it stands above or below them.

How the values were obtained:
Type in all cases: nucleic-acid assay
[1] = system: Nucleic Acid; assay: Binding affinity to DNA 5'-d GCG TAC AP CAT GCG-3' 3'-d CGC ATG A GTA CGC-5' assessed as melting temperature pretreated for 5 mins in presence of 50 mM NaCl
How it was run: (§1)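 UV thermal denaturation at 260 nm used 4 µM duplex (AP = THF) with or without 20 µM ligand in 10 mM HEPES-NaOH pH 7.0, 50 mM NaCl. Samples were preheated 5 min at 80 °C, then slowly cooled. Melts ran 20–80 °C at 1 °C/min. Tm came from non-linear fitting; ΔTm = Tm(+) − Tm(−).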

[2] = system: Nucleic Acid; assay: Binding affinity to DNA 5'-d GCG TAC AP CAT GCG-3' 3'-d CGC ATG T GTA CGC-5' assessed as equilibrium association constant by SPR analysis in presence of 50 mM NaCl
How it was run: (§2)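 SPR on BIACORE3000. Hairpin duplexes carrying the AP site (THF) opposite X were 5'-biotin-labelled and immobilized in HBS-N (pH 7.4, 150 mM NaCl). Binding was run in 10 mM HEPES-NaOH pH 7.0 with 50 mM NaCl at 25 °C. Ligand 0.05–2.00 µM was injected at 20 µl/min for 300 s, then 120 s dissociation. Ka came from steady-state affinity analysis with a one-site fit.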

[3] = system: Nucleic Acid; assay: Binding affinity to DNA 5'-d GCG TAC AP CAT GCG-3' 3'-d CGC ATG G GTA CGC-5' assessed as melting temperature pretreated for 5 mins in presence of 50 mM NaCl; how it was run: as §1
[4] = system: Nucleic Acid; assay: Binding affinity to DNA 5'-d GCG TAC AP CAT GCG-3' 3'-d CGC ATG C GTA CGC-5' assessed as melting temperature pretreated for 5 mins in presence of 50 mM NaCl; how it was run: as §1
[5] = system: Nucleic Acid; assay: Binding affinity to DNA 5'-d GCG TAC AP CAT GCG-3' 3'-d CGC ATG G GTA CGC-5' assessed as equilibrium association constant by SPR analysis in presence of 50 mM NaCl; how it was run: as §2
[6] = system: Nucleic Acid; assay: Binding affinity to DNA 5'-d GCG TAC AP CAT GCG-3' 3'-d CGC ATG C GTA CGC-5' assessed as equilibrium association constant by SPR analysis in presence of 50 mM NaCl; how it was run: as §2
[7] = system: Nucleic Acid; assay: Binding affinity to DNA 5'-d GCG TAC AP CAT GCG-3' 3'-d CGC ATG T GTA CGC-5' assessed as melting temperature pretreated for 5 mins in presence of 50 mM NaCl; how it was run: as §1
[8] = system: Nucleic Acid; assay: Binding affinity to DNA 5'-d GCG TAC AP CAT GCG-3' 3'-d CGC ATG A GTA CGC-5' assessed as equilibrium association constant by SPR analysis in presence of 50 mM NaCl; how it was run: as §2
[9] = system: Nucleic Acid; assay: Binding affinity to DNA 5'-d GCG TAC AP CAT GCG-3' 3'-d CGC ATG A GTA CGC-5' assessed as melting temperature pretreated for 5 mins in presence of 100 mM NaCl
How it was run: (§3)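 UV thermal denaturation at 260 nm used 4 µM duplex (AP = THF) with or without 20 µM ligand in 10 mM HEPES-NaOH pH 7.0, 100 mM NaCl. Samples were preheated 5 min at 80 °C, then slowly cooled. Melts ran 20–80 °C at 1 °C/min. Tm came from non-linear fitting; ΔTm = Tm(+) − Tm(−).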

[10] = system: Nucleic Acid; assay: Binding affinity to DNA 5'-d GCG TAC AP CAT GCG-3' 3'-d CGC ATG C GTA CGC-5' assessed as melting temperature pretreated for 5 mins in presence of 100 mM NaCl; how it was run: as §3
[11] = system: Nucleic Acid; assay: Binding affinity to DNA 5'-d GCG TAC AP CAT GCG-3' 3'-d CGC ATG G GTA CGC-5' assessed as melting temperature pretreated for 5 mins in presence of 100 mM NaCl; how it was run: as §3
[12] = system: Nucleic Acid; assay: Binding affinity to DNA 5'-d GCG TAC AP CAT GCG-3' 3'-d CGC ATG T GTA CGC-5' assessed as melting temperature pretreated for 5 mins in presence of 100 mM NaCl; how it was run: as §3

Compound: NCCCNCCCN
Ka [2]: < 0.001 ×10⁶ /M

Compound: NCCCNCCCNCCCn1cnc2c(N)ncnc21
Ka [2]: 3.9 ×10⁶ /M | Tm [9]: 40.4 °C | Ka [5]: 0.087 ×10⁶ /M | Tm [10]: 34.6 °C | Ka [6]: 0.01 ×10⁶ /M | Tm [11]: 40.8 °C | Tm [12]: 43.7 °C | Ka [8]: 0.057 ×10⁶ /M

Compound: NCCCNCCCNCCCn1cnc2c(=O)[nH]c(N)nc21
Ka [2]: 0.08 ×10⁶ /M | Tm [9]: 40.4 °C | Ka [5]: 0.047 ×10⁶ /M | Tm [10]: 40.8 °C | Ka [6]: 6.3 ×10⁶ /M | Tm [11]: 40.9 °C | Tm [12]: 38.1 °C | Ka [8]: 0.016 ×10⁶ /M

More lines, now with the values ahead:

Tm [1]: 35.2 °C | Ka [2]: 0.001 ×10⁶ /M | Tm [3]: 40.5 °C | Tm [4]: 32.6 °C | Ka [5]: 0.039 ×10⁶ /M | Ka [6]: 0.002 ×10⁶ /M | Tm [7]: 32.4 °C | Ka [8]: 0.002 ×10⁶ /M
Compound: NCCCNCCCNCCCn1ccc(N)nc1=O

Tm [1]: 39.1 °C | Ka [2]: 0.027 ×10⁶ /M | Tm [3]: 36.4 °C | Tm [4]: 32.1 °C | Ka [5]: 0.001 ×10⁶ /M | Ka [6]: 0.022 ×10⁶ /M | Tm [7]: 33.9 °C | Ka [8]: 0.045 ×10⁶ /M
Compound: NCCCNCCCNCCCn1ccc(=O)[nH]c1=O

Tm [1]: 39.2 °C | Ka [2]: 0.053 ×10⁶ /M | Tm [3]: 37.8 °C | Tm [4]: 33.8 °C | Ka [5]: 0.043 ×10⁶ /M | Ka [6]: 0.063 ×10⁶ /M | Tm [7]: 35.5 °C | Ka [8]: 0.222 ×10⁶ /M
Compound: Cc1cn(CCCNCCCNCCCN)c(=O)[nH]c1=O
